Measurements reported in ChEMBL document CHEMBL3351863, “Optimization of 2-phenyl-pyrimidine-4-carboxamides towards potent, orally bioavailable and selective P2Y(12) antagonists for inhibition of platelet aggregation” (Bioorg Med Chem Lett, 2014).

Legend:
[1] = Oral bioavailability in Wistar rat at 10 mg/kg; type: ADME, organism-based; conditions: Wistar, in vivo
Summary of the method: (§1)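 Rats dosed by iv infusion at 1 mg/kg (n = 2) or orally at 10 mg/kg (n = 3); plasma levels measured, limit of quantification ca. 1 ng/mL.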

[2] = Volume of distribution at steady state in Wistar rat at 1 mg/kg, iv or 10 mg/kg, po; type: ADME, organism-based; conditions: in vivo, read-out: Vdss; summary of the method: as §1
Liver microsome [3] = assay: Metabolic stability assay in rat liver microsomes assessed as parent drug disappearance at 1 uM after 20 mins by HPLC and mass spectrometry method; type: ADME
Liver microsome [4] = assay: Metabolic stability assay in human liver microsomes assessed as parent drug disappearance at 1 uM after 20 mins by HPLC and mass spectrometry method; type: ADME
Cytochrome P450 2C9 = Cytochrome P450 2C9 (Homo sapiens, UniProt P11712); assay: Inhibition of CYP2C9 in human liver microsomes assessed as reduction in diclofenac 4'-hydroxylation; type: ADME
Sequence of Cytochrome P450 2C9 (P11712 whole entry): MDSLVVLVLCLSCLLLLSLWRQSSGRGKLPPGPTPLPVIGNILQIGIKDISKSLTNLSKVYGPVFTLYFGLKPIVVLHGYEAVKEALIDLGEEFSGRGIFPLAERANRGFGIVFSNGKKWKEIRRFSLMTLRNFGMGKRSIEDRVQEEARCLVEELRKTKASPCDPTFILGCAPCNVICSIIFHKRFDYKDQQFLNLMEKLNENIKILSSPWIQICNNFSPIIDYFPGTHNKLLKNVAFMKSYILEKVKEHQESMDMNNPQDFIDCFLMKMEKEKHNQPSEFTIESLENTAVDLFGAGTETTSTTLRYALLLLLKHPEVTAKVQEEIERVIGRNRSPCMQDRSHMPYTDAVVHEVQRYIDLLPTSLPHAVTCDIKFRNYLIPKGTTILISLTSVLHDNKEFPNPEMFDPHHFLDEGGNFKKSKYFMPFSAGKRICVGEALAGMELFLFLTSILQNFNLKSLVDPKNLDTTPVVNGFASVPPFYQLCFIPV

Cytochrome P450 3A4 [5] = target: T1, Cytochrome P450 3A4 (Homo sapiens, UniProt P08684); assay: Inhibition of CYP3A4 in human liver microsomes assessed as reduction in midazolam 1'-hydroxylation; type: ADME
T1 sequence (P08684 whole entry): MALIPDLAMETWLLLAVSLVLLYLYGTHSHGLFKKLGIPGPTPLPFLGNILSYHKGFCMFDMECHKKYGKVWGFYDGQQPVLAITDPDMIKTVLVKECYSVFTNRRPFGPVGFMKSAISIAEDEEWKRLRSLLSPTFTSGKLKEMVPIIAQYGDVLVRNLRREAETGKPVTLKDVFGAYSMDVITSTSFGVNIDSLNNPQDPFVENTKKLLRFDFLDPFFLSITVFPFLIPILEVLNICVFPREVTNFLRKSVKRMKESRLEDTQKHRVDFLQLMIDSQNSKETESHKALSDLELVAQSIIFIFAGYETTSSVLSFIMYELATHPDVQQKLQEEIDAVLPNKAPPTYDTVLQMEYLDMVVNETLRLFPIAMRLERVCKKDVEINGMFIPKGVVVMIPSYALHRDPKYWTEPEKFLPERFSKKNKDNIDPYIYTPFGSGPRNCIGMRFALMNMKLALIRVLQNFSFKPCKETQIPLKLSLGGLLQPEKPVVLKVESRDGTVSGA

Platelet [6] = assay: Inhibition of ADP-induced platelet aggregation in human platelet rich plasma by in-vitro light transmission aggregometry assay; type: functional; conditions: Homo sapiens, Platelet, Plasma
Summary of the method: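 Human platelet-rich plasma incubated with compound, aggregation induced by 3 µM ADP and read by light transmission aggregometry; IC₅₀ derived from concentration–response curve.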

[7] = Cmax in Wistar rat at 10 mg/kg, po; type: ADME, organism-based; set-up: dose 10 mg/kg, route oral; conditions: Wistar, in vivo; summary of the method: as §1
P2Y purinoceptor 12 = P2Y purinoceptor 12 (Homo sapiens, UniProt Q9H244); assay: Displacement of [3H]-2-methyl-thio-adenosine 5'-diphosphate from human recombinant P2Y12 expressed in CHO cell membranes by scintillation counting method
Sequence of P2Y purinoceptor 12 (Q9H244 whole entry): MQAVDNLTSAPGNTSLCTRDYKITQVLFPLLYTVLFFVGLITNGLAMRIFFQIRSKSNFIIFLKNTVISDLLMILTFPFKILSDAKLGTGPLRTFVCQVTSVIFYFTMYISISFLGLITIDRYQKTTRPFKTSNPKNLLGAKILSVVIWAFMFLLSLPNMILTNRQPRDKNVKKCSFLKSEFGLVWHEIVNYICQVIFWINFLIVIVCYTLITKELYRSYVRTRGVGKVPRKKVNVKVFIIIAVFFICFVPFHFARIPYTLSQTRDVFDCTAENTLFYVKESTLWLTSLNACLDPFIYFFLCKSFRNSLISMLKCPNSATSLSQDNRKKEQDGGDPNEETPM
Summary of the method: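 CHO cells expressing recombinant P2Y₁₂ receptors, incubated with tritium-labeled 2-methyl-thio-adenosine 5'-diphosphate plus test compound; IC₅₀ from displacement curves, each point in triplicate; reference compound run with every compound set, and set re-analyzed if its IC₅₀ fell outside pre-set 95% confidence interval.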

[8] = target: Voltage-gated inwardly rectifying potassium channel KCNH2 (Homo sapiens, UniProt Q12809); assay: Inhibition of human ERG expressed in HEK cells by patch-clamp assay; type: cell-based; conditions: hek293
Sequence of Voltage-gated inwardly rectifying potassium channel KCNH2 (Q12809 whole entry): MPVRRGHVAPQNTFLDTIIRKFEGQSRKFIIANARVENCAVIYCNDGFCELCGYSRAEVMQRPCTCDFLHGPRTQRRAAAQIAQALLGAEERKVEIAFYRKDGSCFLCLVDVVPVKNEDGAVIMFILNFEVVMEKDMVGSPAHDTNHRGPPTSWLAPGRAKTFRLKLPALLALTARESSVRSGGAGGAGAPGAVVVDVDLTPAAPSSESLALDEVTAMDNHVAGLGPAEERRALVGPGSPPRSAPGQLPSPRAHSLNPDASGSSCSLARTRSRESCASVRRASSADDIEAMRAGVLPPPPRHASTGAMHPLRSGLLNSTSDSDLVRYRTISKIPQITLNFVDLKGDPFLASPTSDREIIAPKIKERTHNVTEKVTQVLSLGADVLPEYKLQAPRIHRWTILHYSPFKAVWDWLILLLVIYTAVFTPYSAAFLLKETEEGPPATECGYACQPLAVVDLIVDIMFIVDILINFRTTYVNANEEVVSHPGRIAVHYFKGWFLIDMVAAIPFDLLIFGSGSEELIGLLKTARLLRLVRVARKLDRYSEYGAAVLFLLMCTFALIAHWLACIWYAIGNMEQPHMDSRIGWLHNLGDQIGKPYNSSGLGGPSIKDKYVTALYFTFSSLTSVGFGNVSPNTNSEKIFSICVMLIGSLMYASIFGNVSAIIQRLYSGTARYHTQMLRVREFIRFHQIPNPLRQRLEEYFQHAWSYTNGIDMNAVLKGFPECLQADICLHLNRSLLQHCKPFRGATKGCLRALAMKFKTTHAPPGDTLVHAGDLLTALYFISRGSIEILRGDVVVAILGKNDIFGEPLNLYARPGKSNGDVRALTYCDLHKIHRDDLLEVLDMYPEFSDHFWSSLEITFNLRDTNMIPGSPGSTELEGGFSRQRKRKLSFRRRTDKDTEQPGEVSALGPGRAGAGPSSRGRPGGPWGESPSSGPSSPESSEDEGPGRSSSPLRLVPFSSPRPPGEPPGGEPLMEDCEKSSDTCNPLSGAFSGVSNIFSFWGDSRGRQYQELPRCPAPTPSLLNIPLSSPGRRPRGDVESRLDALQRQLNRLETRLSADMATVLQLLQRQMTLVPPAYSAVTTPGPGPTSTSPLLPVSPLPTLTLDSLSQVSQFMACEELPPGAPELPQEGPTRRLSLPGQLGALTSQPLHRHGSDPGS

[9] = AUC in Wistar rat at 10 mg/kg, po; type: ADME, organism-based, Plasma; set-up: dose 10 mg/kg, route oral; conditions: Wistar, plasma; summary of the method: as §1
[10] = Clearance in Wistar rat at 1 mg/kg, iv; type: ADME, organism-based; set-up: dose 1 mg/kg, route intravenous; conditions: in vivo; summary of the method: as §1
Cytochrome P450 2D6 = Cytochrome P450 2D6 (Homo sapiens, UniProt P10635); assay: Inhibition of CYP2D6 in human liver microsomes assessed as reduction in dextromethorphan-O demethylation; type: ADME
Sequence of Cytochrome P450 2D6 (P10635 whole entry): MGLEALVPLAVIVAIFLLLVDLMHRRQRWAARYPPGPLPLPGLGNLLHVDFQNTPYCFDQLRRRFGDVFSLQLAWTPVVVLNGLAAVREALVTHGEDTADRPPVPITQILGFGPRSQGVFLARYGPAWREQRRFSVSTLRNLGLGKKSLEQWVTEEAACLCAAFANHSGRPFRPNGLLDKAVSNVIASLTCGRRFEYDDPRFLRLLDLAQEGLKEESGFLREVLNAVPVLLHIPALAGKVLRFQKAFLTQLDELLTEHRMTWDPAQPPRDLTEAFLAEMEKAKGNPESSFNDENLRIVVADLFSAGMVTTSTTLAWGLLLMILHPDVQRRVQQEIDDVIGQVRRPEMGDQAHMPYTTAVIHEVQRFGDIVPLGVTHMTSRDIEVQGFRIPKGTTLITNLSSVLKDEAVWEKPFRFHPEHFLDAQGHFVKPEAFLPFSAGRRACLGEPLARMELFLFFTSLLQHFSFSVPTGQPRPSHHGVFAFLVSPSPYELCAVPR

[11] = Half life in Wistar rat at 1 mg/kg, iv or 10 mg/kg, po; type: ADME, organism-based; conditions: in vivo; summary of the method: as §1
[12] = Solubility in basic pH; type: physicochemical
[13] = Potency shift, ratio of IC50 for inhibition of ADP-induced platelet aggregation in human platelet rich plasma to IC50 for displacement of [3H]-2-methyl-thio-adenosine 5'-diphosphate from human recombinant P2Y12 expressed in CHO cell membranes
Cytochrome P450 3A4 [14] = target: T1, Cytochrome P450 3A4; assay: Inhibition of CYP3A4 in human liver microsomes assessed as reduction in testosterone 6beta-hydroxylation; type: ADME
[15] = Solubility in neutral pH; type: physicochemical
Platelet [16] = assay: Inhibition of ADP-induced platelet aggregation in human platelet rich plasma assessed as remaining activity at 500 nM by in-vitro light transmission aggregometry assay; type: functional
Summary of the method: (§2)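 Light transmission aggregometry in human platelet-rich plasma; compound incubated, aggregation triggered with 3 µM ADP; remaining activity (RA) recorded at a single compound level (1000, 500 or 100 nM).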

Platelet [17] = assay: Inhibition of ADP-induced platelet aggregation in human platelet rich plasma assessed as remaining activity at 100 nM by in-vitro light transmission aggregometry assay; type: functional; summary of the method: as §2
[18] = Protein binding in human plasma; type: ADME, cell-free; conditions: read-out: PPB (converted)
Platelet [19] = assay: Inhibition of ADP-induced platelet aggregation in human platelet rich plasma assessed as remaining activity at 1000 nM by in-vitro light transmission aggregometry assay; type: functional; summary of the method: as §2

Row | Compound | Stability (Liver microsome [3]) | Stability (Liver microsome [4]) | inhibition (INH) (Cytochrome P450 2C9) | inhibition (INH) (Cytochrome P450 3A4 [5]) | IC50 (Platelet [6]) | Cmax [7] | IC50 (P2Y purinoceptor 12) | inhibition (INH) [8] | AUC [9] | inhibition (INH) (Cytochrome P450 2D6) | solubility [12] | Ratio IC50 [13] | inhibition (INH) (Cytochrome P450 3A4 [14]) | solubility [15] | Activity (Platelet [16]) | Activity (Platelet [17]) | fraction unbound [18] | further results
1 | CCCCOC(=O)N1CCN(C(=O)[C@H](CCC(=O)O)NC(=O)c2cc(N3CC[C@H](OC)C3)nc(-c3ccccc3)n2)CC1 | Stable | Stable | Not Active | Not Active | 21 nM | 1690 nM | 3 nM | Not Active | 1.17 µM·h | Not Active | soluble | 7 | Not Active | soluble | – | – | – | bioavailability [1]: 9%; Vd [2]: 0.5 L/kg; clearance [10]: 24 mL/min/kg; half-life [11]: 72 min
2 | CCOC(=O)N1CCN(C(=O)[C@H](CCC(=O)O)NC(=O)c2cc(C3CCC(O)CC3)nc(-c3ccccc3)n2)CC1 (stereo partly drawn) | Stable | Stable | Not Active | Not Active | 171 nM | 46.3 nM | 40 nM | Not Active | 0.0782 µM·h | Not Active | soluble | 4.3 | Not Active | soluble | <30% | <70% | – | –
3 | CCOC(=O)N1CCN(C(=O)[C@H](CCC(=O)O)NC(=O)c2cc(C3CC3)nc(-c3ccccc3)n2)CC1 | Stable | Stable | Not Active | Not Active | 3230 nM | – | 59.5 nM | Not Active | – | Not Active | soluble | 54 | Not Active | soluble | – | – | 0.003 | –
4 | CCOC(=O)N1CCN(C(=O)[C@H](CCC(=O)O)NC(=O)c2cc(CCCO)nc(-c3ccccc3)n2)CC1 | Stable | Stable | Not Active | Not Active | 264 nM | – | 218 nM | Not Active | – | Not Active | soluble | 1.2 | Not Active | soluble | <30% | <70% | 0.128 | –
5 | CCOC(=O)N1CCN(C(=O)[C@H](CCC(=O)O)NC(=O)c2cc(C(C)(C)O)nc(-c3ccccc3)n2)CC1 | Stable | Stable | Not Active | Not Active | 118 nM | 56.1 nM | 35 nM | Not Active | 0.109 µM·h | Not Active | soluble | 3.4 | Not Active | soluble | <30% | <70% | – | –
6 | CCOC(=O)N1CCN(C(=O)[C@H](CCC(=O)O)NC(=O)c2cc(N3CCN(C)CC3)nc(-c3ccccc3)n2)CC1 | Stable | Stable | Not Active | Not Active | – | 192 nM | 46 nM | Not Active | 0.164 µM·h | Not Active | soluble | – | Not Active | soluble | <30% | <70% | – | bioavailability [1]: 3%; Vd [2]: 0.8 L/kg; clearance [10]: 49 mL/min/kg; half-life [11]: 18 min
7 | CCCNc1cc(C(=O)N[C@@H](CCC(=O)O)C(=O)N2CCN(C(=O)OCC)CC2)nc(-c2ccccc2)n1 | Stable | Stable | Not Active | Not Active | 3820 nM | – | 162 nM | Not Active | – | Not Active | soluble | 24 | Not Active | soluble | – | – | 0.015 | –
8 | CCCCc1cc(C(=O)N[C@@H](CCC(=O)O)C(=O)N2CCN(C(=O)OCC)CC2)nc(-c2ccccc2)n1 | Stable | Stable | Not Active | Not Active | 1930 nM | – | – | Not Active | – | Not Active | soluble | 20 | Not Active | soluble | >60% | – | 0.007 | Activity (Platelet [19]): >30%
9 | CCOC(=O)N1CCN(C(=O)[C@H](CCC(=O)O)NC(=O)c2cc(N[C@@H]3CCOC3)nc(-c3ccccc3)n2)CC1 | Stable | Stable | Not Active | Not Active | 58 nM | – | 25 nM | Not Active | – | Not Active | soluble | 2.3 | Not Active | soluble | <30% | <70% | 0.085 | –
